Laboratory results: ChEMBL document CHEMBL4673269, “Discovery of S64315, a Potent and Selective Mcl-1 Inhibitor” (J Med Chem, 2020)
The source made the active and inactive calls. No cut-off for these calls is given here.

What was measured:
Raji = experiment: Antiproliferative activity against human Raji assessed as reduction in cell viability incubated for 3 days by Cell Titer Blue assay; type: functional, cell-based; settings: time 3.0 day
[1] = target: Voltage-gated inwardly rectifying potassium channel KCNH2 (Homo sapiens, UniProt Q12809); experiment: Inhibition of human ERG
Chain of Voltage-gated inwardly rectifying potassium channel KCNH2 (Q12809 whole entry): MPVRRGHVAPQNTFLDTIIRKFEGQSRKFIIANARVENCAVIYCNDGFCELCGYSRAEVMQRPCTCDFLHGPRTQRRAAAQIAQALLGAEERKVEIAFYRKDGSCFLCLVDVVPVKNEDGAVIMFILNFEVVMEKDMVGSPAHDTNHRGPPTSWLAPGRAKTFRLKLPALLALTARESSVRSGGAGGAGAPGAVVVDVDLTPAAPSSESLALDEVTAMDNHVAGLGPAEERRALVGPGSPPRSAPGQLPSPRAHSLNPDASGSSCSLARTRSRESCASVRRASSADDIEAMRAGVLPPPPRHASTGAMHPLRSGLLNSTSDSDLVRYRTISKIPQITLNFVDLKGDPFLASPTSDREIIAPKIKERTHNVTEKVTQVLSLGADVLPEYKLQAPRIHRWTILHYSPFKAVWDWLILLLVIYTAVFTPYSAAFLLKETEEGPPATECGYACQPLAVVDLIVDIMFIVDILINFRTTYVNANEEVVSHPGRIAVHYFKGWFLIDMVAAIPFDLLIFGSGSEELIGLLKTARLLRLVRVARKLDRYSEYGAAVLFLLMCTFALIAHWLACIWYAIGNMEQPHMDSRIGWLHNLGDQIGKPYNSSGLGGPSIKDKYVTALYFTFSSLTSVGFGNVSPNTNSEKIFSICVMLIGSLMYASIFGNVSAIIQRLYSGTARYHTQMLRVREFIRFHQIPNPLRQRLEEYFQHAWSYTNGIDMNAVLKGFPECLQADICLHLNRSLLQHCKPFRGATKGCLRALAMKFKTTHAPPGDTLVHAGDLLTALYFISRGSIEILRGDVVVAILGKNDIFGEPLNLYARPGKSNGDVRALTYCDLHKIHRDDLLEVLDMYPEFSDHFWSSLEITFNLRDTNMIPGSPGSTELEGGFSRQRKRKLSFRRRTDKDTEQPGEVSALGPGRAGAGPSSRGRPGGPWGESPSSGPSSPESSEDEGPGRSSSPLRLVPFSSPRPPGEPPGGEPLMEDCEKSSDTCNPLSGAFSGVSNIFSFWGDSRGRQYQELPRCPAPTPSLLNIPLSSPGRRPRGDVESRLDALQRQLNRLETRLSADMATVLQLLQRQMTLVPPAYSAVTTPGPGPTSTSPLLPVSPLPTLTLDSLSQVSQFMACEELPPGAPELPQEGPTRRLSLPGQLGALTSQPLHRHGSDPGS

MV4-11 = experiment: Antiproliferative activity against human MV411 assessed as reduction in cell viability incubated for 3 days by Cell Titer Blue assay; type: functional, cell-based; settings: time 3.0 day
THP-1 [2] = experiment: Induction of apoptosis in human THP1 cells incubated for 2 hrs by annexin-V-FITC and propidium iodide staining based by flow cytometry; type: functional, cell-based
Summary of the method: (§1)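 THP-1 cells, wild type or CRISPR BAX/BAK knockout (verified by Western blot), were treated for 2 h. They were washed in binding buffer (10 mM Hepes, 140 mM NaCl, 2.5 mM CaCl₂) and stained with annexin V-FITC and PI for 15 min at 20 °C in the dark. 10⁴ cells per sample were read by flow cytometry. Apoptotic plus necrotic cells were normalised to total cells. Two biological replicates; DMSO control.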

[3] = Clearance in mouse at […] mg/kg, iv formulated with 20 % HPBCD in water/ […]% HCl; type: ADME, organism-based; settings: in vivo
[4] = Terminal half-life in mouse at 12.5 mg/kg, iv formulated with 20 % HPBCD in water/ […]; type: ADME, organism-based; settings: in vivo, read-out: beta t1/2 (converted)
[5] = target: Bcl-2-like protein 1 (Homo sapiens) (UniProt Q07817); experiment: Displacement of Bak BH3 domain from FLAG-tagged Bcl-xl (unknown origin) expressed in human Hela cells at 30 to 300 nM incubated for 2 hrs by immunoprecipitation assay; type: cell-based; settings: dose 30-300 nM
Chain of Bcl-2-like protein 1 (Homo sapiens) (Q07817 whole entry, the tested form may be a part): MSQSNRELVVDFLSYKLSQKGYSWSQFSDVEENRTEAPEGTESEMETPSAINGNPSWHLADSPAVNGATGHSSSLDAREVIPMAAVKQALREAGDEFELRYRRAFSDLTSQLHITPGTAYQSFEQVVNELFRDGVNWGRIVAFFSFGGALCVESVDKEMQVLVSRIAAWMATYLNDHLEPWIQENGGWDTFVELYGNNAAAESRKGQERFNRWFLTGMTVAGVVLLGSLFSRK
Summary of the method: (§2)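 HeLa cells in DMEM with 10% FCS were transiently transfected with Flag-tagged Mcl-1, Bcl-xL or Bcl-2 vectors. 24 h later they were treated for 2 h and lysed (Hepes pH 7.5, 150 mM KCl, MgCl₂, EDTA, 0.4% Triton X100). Cleared lysates were immunoprecipitated with anti-Flag M2 beads. Inputs and IPs were immunoblotted for endogenous Bax, Bak and Flag.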

[6] = target: Induced myeloid leukemia cell differentiation protein Mcl-1 (Homo sapiens) (UniProt Q07820); experiment: Displacement of Bak BH3 domain from FLAG-tagged Mcl-1 (unknown origin) expressed in human Hela cells at 30 to 300 nM incubated for 2 hrs by immunoprecipitation assay; type: cell-based; settings: dose 30-300 nM; summary of the method: as §2
Chain of Induced myeloid leukemia cell differentiation protein Mcl-1 (Homo sapiens) (Q07820 whole entry, the tested form may be a part): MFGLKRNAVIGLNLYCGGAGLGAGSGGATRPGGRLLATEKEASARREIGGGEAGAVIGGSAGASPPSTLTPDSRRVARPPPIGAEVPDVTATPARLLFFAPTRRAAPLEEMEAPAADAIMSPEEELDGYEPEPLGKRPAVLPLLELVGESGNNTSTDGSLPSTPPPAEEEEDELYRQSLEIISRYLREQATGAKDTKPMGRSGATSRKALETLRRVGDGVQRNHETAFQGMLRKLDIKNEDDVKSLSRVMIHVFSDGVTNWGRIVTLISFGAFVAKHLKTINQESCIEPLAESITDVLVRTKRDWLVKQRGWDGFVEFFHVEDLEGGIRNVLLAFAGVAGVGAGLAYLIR

THP-1 [7] = experiment: Induction of apoptosis in Bax/Bak knockout human THP1 cells at 1 to 3000 nM incubated for 2 hrs by annexin-V-FITC and propidium iodide staining based by flow cytometry; type: functional, cell-based; settings: dose 1-3000 nM; summary of the method: as §1
[8] = target: Induced myeloid leukemia cell differentiation protein Mcl-1 (Homo sapiens) (UniProt Q07820); experiment: Stabilization of Mcl-1 in human HCT116 cells assessed as increase in Mcl-1 protein levels incubated for 16 hrs by western blot analysis; type: cell-based; settings: HCT-116, dose 0.3-10000 nM
Summary of the method: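 HCT116 cells were seeded at 0.25×10⁶ per 35 mm dish in RPMI 1640 with 10% decomplemented FBS, 2 mM L-glutamine and 10 mM Hepes pH 7.4, at 37 °C and 5% CO₂. After 48 h they were dosed for 16 h and lysed in Hepes/KCl/MgCl₂/EDTA/1% NP40 buffer with inhibitors. Lysate (20 μg) was immunoblotted for Mcl-1, with actin as loading control.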

AMO1 = experiment: Antitumor activity against human AMO1 xenografted in CB-17 SCID mouse assessed as maximum tumor growth inhibition at 12.5 mg/kg, iv administered for 5 consecutive days measured post-last dose; type: functional; set-up: scale not given: the % may be the effect or the level left; settings: time 5 day
Summary of the method: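 Female CB-17 SCID mice, 6−7 weeks old. 5 × 10⁶ AMO-1 cells in growth medium/Matrigel 50:50 injected subcutaneously in the right flank. Randomised at about 200 mm³, n = 8 to 10 per group. Dosed iv in 20% HPbCD–25 mM HCl, daily for 5 days or weekly for 4 weeks. Calipers 2−3 times weekly; volume = length × width²/2. TGI computed from median change in volume versus control; delay judged at median volume 500 mm³.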

[9] = target: Induced myeloid leukemia cell differentiation protein Mcl-1 (Homo sapiens) (UniProt Q07820); experiment: Displacement of Bax BH3 domain from FLAG-tagged Mcl-1 (unknown origin) expressed in human Hela cells at 30 to 300 nM incubated for 2 hrs by immunoprecipitation assay; type: cell-based; settings: dose 30-300 nM; summary of the method: as §2

For `COc1ccccc1-c1nccc(COc2ccccc2C[C@@H](Oc2ncnc3sc(-c4ccc(F)cc4)c(-c4ccc(OCCN5CCN(C)CC5)c(Cl)c4C)c23)C(=O)O)n1`, the Activity (Raji) was “Active”, the IC50 [1] was greater than 3 µM and the Activity (MV4-11) was “Active”. For the same molecule, the Activity (THP-1 [2]) was “Dose-dependent effect”, the clearance [3] was 5.3 mL/min/kg and the half-life [4] was 5 h. The Activity [5] was “inactive”, the Activity [6] was “Active” and the Activity (THP-1 [7]) was “inactive”. For the same molecule, the Activity [8] was “Dose-dependent effect”, the Activity (AMO1) was 162.8% and the Activity [9] was “Active”.
